Published values of several laboratories.
Target: Mitogen-activated protein kinase 9 (MAPK9, Homo sapiens, UniProt P45984)

Structure (SMILES) | effect on | technique | concentration | remaining binding
O=C(NCC1CCOCC1)c1n[nH]cc1NC(=O)c1c(F)cccc1F | binding | competition with immobilised ligand | 1 µM | 57%
Nc1ncc2c(n1)-c1c([nH]c3ccc(C#CC4CC4)cc13)CCCC2 | binding | competition with immobilised ligand | 1 µM | 81%
CN(CCCC(F)(F)F)c1nccc(-c2cnn3ncccc23)n1 | binding | – | 1 µM | 90%
Cc1cnc(Nc2ccc(C(=O)N3CCC(N4CCCC4)CC3)cc2)nc1-c1cc2ccccc2s1 | binding | competition with immobilised ligand | 1 µM | 14%
N[C@H]1CCN(c2nccc(-c3cnn4ncccc34)n2)C1 | binding | – | 1 µM | 100%
CCN1CCN(Cc2ccc(C(=O)Nc3ccc(C)c(Oc4ccc5c(c4)CC(=O)N5)c3)cc2C(F)(F)F)CC1 | binding | competition with immobilised ligand | 1 µM | 29%
COc1cccc(CNC(=O)c2nc3scc(COCc4ccc(C(=O)O)cc4)c3c(=O)[nH]2)c1 | cell-free assay | competition with immobilised ligand | 1 µM | 97.1%
O=C(NCCCN1CCOCC1)c1ccc(Nc2ncc(Cl)c(-c3ccc(Cl)s3)n2)cc1 | binding | competition with immobilised ligand | 1 µM | 11%
COc1cnc(Nc2cccc(S(N)(=O)=O)c2)nc1N1CCN(c2ccccc2)C(=O)C1 | binding | competition with immobilised ligand | 1 µM | 69%
O=C(NCCCC1CCCCC1)c1ccc(CNC(=O)c2cnn(-c3ccccc3)c2C(F)(F)F)cc1 | cell-free assay | competition with immobilised ligand | 0.1 µM | 85%
COc1ccnn2ncc(-c3ccnc(N(C)C)n3)c12 | binding | – | 1 µM | 100%
CNCc1ccccc1-c1csc([C@H](C)Nc2nc(C)nc3cc(OC)c(OC)cc23)c1 | cell-free assay | competition with immobilised ligand | 1 µM | 71%
O=C(NCCCN1CCOCC1)c1ccc(Nc2nccc(-c3cc4ccccc4s3)n2)cc1 | binding | competition with immobilised ligand | 1 µM | 33%
C[C@@H]1CN(c2ccc3ncc(-c4ccc5[nH]nc(C6CC6)c5c4)n3n2)C[C@H](C)O1 | binding | competition with immobilised ligand | 0.5 µM | 50%
FC(F)(F)Oc1cccc(-c2cnc3ccc(-c4ccncc4)nn23)c1 | cell-free assay | competition with immobilised ligand | 5 µM | 76%
CCC(=N\O)/C(C)=C/c1ccc(F)cc1 | cell-free assay | competition with immobilised ligand | 1 µM | 92%
C[C@@H]1CCN(c2nccc(-c3cnn4ncccc34)n2)C1 | binding | – | 1 µM | 64%
CCC(=O)N[C@H]1CC[C@@H](C(=O)N(C)c2ccc(-c3nc4ccccc4o3)cc2)C1 | cell-free assay | competition with immobilised ligand | 1 µM | 79%
c1cncc(-c2cccc(Nc3nccc(NC4CCCCC4)n3)c2)c1 | binding | competition with immobilised ligand | 10 µM | 74%
CN(c1nccc(-c2cnn3ncccc23)n1)C1CC1 | binding | – | 1 µM | 100%
COc1ccc2cc(OCC3(C(=O)O)CN(C(=O)c4ccc(F)cc4)C3)ccc2c1 | cell-free assay | competition with immobilised ligand | 1 µM | 100%
CN(C)c1nccc(-c2cnn3ncccc23)n1 | binding | – | 1 µM | 55%
CC1=C(C#N)C(c2ccc3c(c2)c(NC(=O)c2ccccc2C)nn3C)C(C#N)=C(C)N1 | cell-free assay | competition with immobilised ligand | 1 µM | 73%
CNC(=O)[C@@H]1CC[C@@H](n2c(-c3ccc4cnccc4c3)nc3ccc(C(=O)NCc4cccc(C(N)=O)c4)cc32)C1 | binding | competition with immobilised ligand | 1 µM | 67%
